The source made the active and inactive calls. The rule behind the calls is not given here.
How the values were obtained:
T98G [1] = assay: Anticancer activity against human T98G cells assessed as decrease in cell viability after 48 hrs by MTT assay; format: functional, cell-based
How it was run: (§1)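 Cells (T98G, U87-MG, NHA; 3 × 10^4 per well) plated, next day exposed to serial dilutions (1−50 μM) for 48 h at 37 °C, 5% CO2. MTT (5 mg/mL) added for 3 h; crystals solubilized in 50% DMF/20% SDS pH 4.5; OD at 620 nm. Viability = % of DMSO (0.1% final) controls. Means ± SEM, three experiments in triplicate.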

T98G [2] = assay: Anticancer activity against human T98G cells assessed as decrease in cell viability at 10 uM after 48 hrs by MTT assay; format: functional, cell-based; how it was run: as §1
T98G [3] = assay: Anticancer activity against human T98G cells assessed as decrease in cell viability at 50 uM after 48 hrs by MTT assay; format: functional; how it was run: as §1
U-87MG ATCC = assay: Anticancer activity against human U87MG cells assessed as decrease in cell viability at 50 uM after 48 hrs by MTT assay; format: functional, cell-based; how it was run: as §1
[4] = Cytotoxicity against normal human astrocytes assessed as decrease in cell viability after 48 hrs by MTT assay; format: cell-based; settings: astrocyte; how it was run: as §1
T98G [5] = assay: Induction of cell cycle arrest in human T98G cells assessed as accumulation at G0/G1 phase at 1 to 20 uM after 48 hrs by flow cytometric analysis; format: functional, cell-based
How it was run: (§2)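 2 × 10^5 cells per dish exposed 48 h (1−20 μM per legend); harvested, fixed in cold 70% ethanol at −20 °C, stained with propidium iodide plus RNase A (100 U/mL) 30 min at room temperature; percentage in G1, S, G2/M by flow cytometry. Three experiments in triplicate.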

T98G [6] = assay: Induction of cell cycle arrest in human T98G cells assessed as accumulation at G2/M phase at 1 to 20 uM after 48 hrs by flow cytometric analysis; format: functional, cell-based; how it was run: as §2
T98G [7] = assay: Induction of cell cycle arrest in human T98G cells assessed as accumulation at S phase at 1 to 20 uM after 48 hrs by flow cytometric analysis; format: functional, cell-based; how it was run: as §2
U-87 MG [8] = assay: Induction of cell cycle arrest in human U87MG cells assessed as accumulation at G0/G1 phase at 1 to 20 uM after 48 hrs by flow cytometric analysis; format: functional, cell-based; settings: U-87MG ATCC; how it was run: as §2
U-87 MG [9] = assay: Induction of cell cycle arrest in human U87MG cells assessed as accumulation at G2/M phase at 1 to 20 uM after 48 hrs by flow cytometric analysis; format: functional, cell-based; settings: U-87MG ATCC; how it was run: as §2
U-87 MG [10] = assay: Induction of cell cycle arrest in human U87MG cells assessed as accumulation at S phase at 1 to 20 uM after 48 hrs by flow cytometric analysis; format: functional, cell-based; settings: U-87MG ATCC; how it was run: as §2
T98G [11] = assay: Induction of apoptosis in human T98G cells assessed as increase in subG1 population after 24 to 48 hrs by propidium iodide staining based flow cytometric analysis; format: functional, cell-based
How it was run: (§3)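 Cells treated 1−50 μM for 24 or 48 h, washed in PBS, resuspended in 0.1% sodium citrate, 0.1% Triton X-100, 50 μg/mL propidium iodide, 30 min at 4 °C in dark. Nuclei analyzed by flow cytometry, DNA on log scale, debris gated out; percent hypodiploid (sub-G1) nuclei reported. Three experiments in triplicate.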

T98G [12] = assay: Induction of apoptosis in human T98G cells assessed as cell death at 20 uM after 48 hrs by propidium iodide staining based flow cytometric analysis; format: functional
How it was run: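 T98G cells grown in DMEM with 10% heat-inactivated FBS and 2 mM L-glutamine at 37 °C, 5% CO2, then exposed 24–48 h (range 1–50 μM). Percent hypodiploid nuclei counted by flow cytometry, debris gated out. Three experiments in triplicate, mean ± SEM.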

U-87 MG [13] = assay: Induction of apoptosis in human U87MG cells at 50 uM after 48 hrs by propidium iodide staining based flow cytometric analysis; format: functional, cell-based; settings: U-87MG ATCC; how it was run: as §3
[14] = target: T1, Mitogen-activated protein kinase; ERK1/ERK2 (Homo sapiens) (UniProt P27361+P28482); assay: Induction of Erk1/2 phosphorylation in human T98G cells at 20 uM measured every 5 mins for 2 hrs by Western blot analysis; format: cell-based
How it was run: (§4)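 T98G exposed to 20 μM for 5−120 min or 24 h, with or without 5 mM NAC. Lysates (Tris/deoxycholate/SDS/IGEPAL with protease and phosphatase inhibitors) immunoblotted with anti-p-ERK, ERK1/2 (1:1000), p-p38, p38; ECL detection; phospho signals normalized to total ERK1/2 or p38. Three experiments.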

[15] = target: T2, MAP kinase p38 (Homo sapiens) (UniProt O15264+Q15759+Q16539+P53778); assay: Induction of p38 phosphorylation in human T98G cells at 20 uM after 30 to 60 mins for 2 hrs by Western blot analysis; format: cell-based; how it was run: as §4
[16] = target: Mitogen-activated protein kinase 9 (Homo sapiens) (UniProt P45984); assay: Induction of JNK phosphorylation in human T98G cells at 20 uM after 30 to 60 mins for 2 hrs by Western blot analysis; format: cell-based
[17] = target: T1, Mitogen-activated protein kinase; ERK1/ERK2 (Homo sapiens); assay: Induction of Erk1/2 phosphorylation in human T98G cells at 20 uM measured every 5 mins for 2 hrs by Western blot analysis in presence of 5 mM of NAC; format: cell-based; how it was run: as §4
[18] = target: T2, MAP kinase p38 (Homo sapiens); assay: Induction of p38 phosphorylation in human T98G cells at 20 uM after 30 to 60 mins for 2 hrs by Western blot analysis in presence of 5 mM NAC; format: cell-based; how it was run: as §4
[19] = target: T1, Mitogen-activated protein kinase; ERK1/ERK2 (Homo sapiens); assay: Induction of Erk1/2 phosphorylation in human T98G cells at 20 uM measured after 24 hrs by Western blot analysis; format: cell-based; how it was run: as §4
[20] = target: T1, Mitogen-activated protein kinase; ERK1/ERK2 (Homo sapiens); assay: Induction of Erk1/2 phosphorylation in human T98G cells at 20 uM measured after 24 hrs by Western blot analysis in presence of 5 mM of NAC; format: cell-based; how it was run: as §4
[21] = target: T2, MAP kinase p38 (Homo sapiens); assay: Induction of p38 phosphorylation in human T98G cells at 20 uM measured after 24 hrs by Western blot analysis; format: cell-based; how it was run: as §4
T98G [22] = assay: Induction of apoptosis in human T98G cells at 20 uM after 48 hrs by flow cytometric analysis pretreated with 20 uM Erk inhibitor PD98059 for 30 mins; format: functional; design: scale not given: the % may be the effect or the level left
How it was run: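 T98G pretreated with PD98059 (20 μM, 30 min), SB203580 (5 μM, 1 h) or SP600125 (5 μM, 1 h), then exposed to 20 μM for 48 h; hypodiploid nuclei quantified by propidium iodide flow cytometry. Means ± SEM, three experiments in triplicate.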

T1 sequence (P27361 whole entry, looked up): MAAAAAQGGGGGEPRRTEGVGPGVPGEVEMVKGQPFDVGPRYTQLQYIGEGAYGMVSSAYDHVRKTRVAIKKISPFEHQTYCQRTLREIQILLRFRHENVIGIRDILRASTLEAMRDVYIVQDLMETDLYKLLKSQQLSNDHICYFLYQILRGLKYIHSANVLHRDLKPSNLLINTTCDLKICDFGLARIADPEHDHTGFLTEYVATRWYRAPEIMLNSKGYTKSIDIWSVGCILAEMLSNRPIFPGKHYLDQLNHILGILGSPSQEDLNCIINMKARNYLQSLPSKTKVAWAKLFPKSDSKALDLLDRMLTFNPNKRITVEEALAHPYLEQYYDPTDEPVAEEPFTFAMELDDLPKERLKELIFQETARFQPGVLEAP
T1 sequence (P28482 whole entry, looked up): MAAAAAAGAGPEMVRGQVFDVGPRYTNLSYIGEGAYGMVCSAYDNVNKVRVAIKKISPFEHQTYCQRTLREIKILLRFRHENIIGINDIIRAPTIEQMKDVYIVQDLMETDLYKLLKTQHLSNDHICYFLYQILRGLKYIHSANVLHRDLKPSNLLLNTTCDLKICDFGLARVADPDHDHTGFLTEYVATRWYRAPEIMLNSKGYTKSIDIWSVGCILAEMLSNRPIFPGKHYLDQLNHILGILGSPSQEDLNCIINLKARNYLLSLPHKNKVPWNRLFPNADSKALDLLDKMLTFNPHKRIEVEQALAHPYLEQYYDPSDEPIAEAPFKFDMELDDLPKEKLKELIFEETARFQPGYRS
Chain of Mitogen-activated protein kinase 9 (Homo sapiens) (P45984 whole entry, looked up): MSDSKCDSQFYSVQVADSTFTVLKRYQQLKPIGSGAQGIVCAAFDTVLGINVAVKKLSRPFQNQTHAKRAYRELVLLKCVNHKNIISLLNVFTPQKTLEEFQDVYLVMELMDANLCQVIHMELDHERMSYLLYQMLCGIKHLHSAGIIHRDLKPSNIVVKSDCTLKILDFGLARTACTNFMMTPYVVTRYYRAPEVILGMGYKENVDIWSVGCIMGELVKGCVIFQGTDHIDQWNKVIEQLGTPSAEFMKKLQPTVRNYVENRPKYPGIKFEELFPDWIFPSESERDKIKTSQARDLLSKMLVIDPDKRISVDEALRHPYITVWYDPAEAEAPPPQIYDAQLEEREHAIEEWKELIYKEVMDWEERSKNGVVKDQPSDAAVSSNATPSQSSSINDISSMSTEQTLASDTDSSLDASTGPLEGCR

SMILES: COc1cc(O)c(CC=C(C)C)c(O)c1C(=O)/C=C/c1ccc(O)cc1 [XANTHOHUMOL]
- Activity (T98G [1]): Dose-dependent effect
- Activity (T98G [2]): Active
- Activity (T98G [3]): 70%
- Activity (U-87MG ATCC): Active
- Activity [4]: Non-toxic
- Activity (T98G [5]): inactive
- Activity (T98G [6]): inactive
- Activity (T98G [7]): inactive
- Activity (U-87 MG [8]): inactive
- Activity (U-87 MG [9]): inactive
- Activity (U-87 MG [10]): inactive
- Activity (T98G [11]): Dose-dependent effect
- Activity (T98G [12]): 40%
- Activity (U-87 MG [13]): Active
- Activity [14]: Active
- Activity [15]: Active
- Activity [16]: inactive
- Activity [17]: inactive
- Activity [18]: inactive
- Activity [19]: Active
- Activity [20]: inactive
- Activity [21]: inactive
- Activity (T98G [22]): 50%
